According to publication PMC8268672 (Bioorganic Chemistry, 2021):
Converted amounts (≈) assume the structure as drawn.

Legend:
[1] = test system: Klebsiella aerogenes (NCIM-2098); assay: MIC, broth microdilution; format: cell-based; conditions: NCIM2098, read-out: Minimum inhibitory concentration (MIC), KA
How it was run: (§1)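 Antibacterial MICs by CLSI broth microdilution in Mueller-Hinton broth. Test compounds and standard drugs are serially diluted two-fold from 512 to 0.25. The bacterial broth culture is grown 2-6 h to a 0.5 McFarland turbidity, then adjusted with sterile solution to the final inoculum.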

[2] = test system: Aspergillus fumigatus (NCIM 2081); assay: MIC, broth microdilution; format: cell-based; conditions: NCIM2081, read-out: Minimum inhibitory concentration (MIC), AF
How it was run: (§2)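 Antifungal MICs by CLSI broth microdilution in Sabouraud liquid medium. Test compounds and standard drugs are serially diluted two-fold from 512 to 0.25. The fungal broth culture is grown 24 h at 35 °C to a 0.5 McFarland turbidity, then adjusted with sterile solution to the final inoculum.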

[3] = test system: Klebsiella aerogenes (NCIM-2098); assay: Agar disk diffusion, inhibition zone; format: cell-based; conditions: 100 µg/8 mm disc, triplicate, mean ± SD
[4] = test system: Staphylococcus aureus (ATCC 29213); assay: MIC, broth microdilution; format: cell-based; conditions: ATCC29213, read-out: Minimum inhibitory concentration (MIC), SA
How it was run: as §1

[5] = test system: Pseudomonas aeruginosa (MCCB 0035); assay: Agar disk diffusion, inhibition zone; format: cell-based; conditions: 100 µg/8 mm disc, triplicate, mean ± SD
[6] = test system: Aspergillus niger (NCIM 2191); assay: Agar disk diffusion, inhibition zone; format: cell-based; conditions: 100 µg/8 mm disc, triplicate, mean ± SD
How it was run: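 For the fungal strain, discs soaked in test compound solution (DMSO stock diluted with distilled water) sat on seeded Mueller-Hinton agar. Clotrimazole was the reference. Incubation ran 48 h at 35 °C, in triplicate. Zone of growth inhibition recorded in mm as the mean diameter around each disc.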

[7] = test system: Staphylococcus aureus (ATCC 29213); assay: Agar disk diffusion, inhibition zone; format: cell-based; conditions: 100 µg/8 mm disc, triplicate, mean ± SD
How it was run: (§3)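 Agar disk diffusion on Mueller-Hinton agar plates seeded with a standard bacterial suspension. Test compound stock in DMSO, diluted with distilled water; 8 mm sterile filter-paper discs soaked in the solution. Ampicillin was the reference. Plates incubated at 35 °C for 24 h, in triplicate. Read-out is the average inhibition-zone diameter (mm) around each disc.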

S. aureus DNA gyrase = S. aureus DNA gyrase (Staphylococcus aureus, UniProt P0A0K8+P20831); assay: DNA Gyrase inhibition assay; format: biochemical
S. aureus DNA gyrase, sequence (P20831 whole entry, the tested form may be a part): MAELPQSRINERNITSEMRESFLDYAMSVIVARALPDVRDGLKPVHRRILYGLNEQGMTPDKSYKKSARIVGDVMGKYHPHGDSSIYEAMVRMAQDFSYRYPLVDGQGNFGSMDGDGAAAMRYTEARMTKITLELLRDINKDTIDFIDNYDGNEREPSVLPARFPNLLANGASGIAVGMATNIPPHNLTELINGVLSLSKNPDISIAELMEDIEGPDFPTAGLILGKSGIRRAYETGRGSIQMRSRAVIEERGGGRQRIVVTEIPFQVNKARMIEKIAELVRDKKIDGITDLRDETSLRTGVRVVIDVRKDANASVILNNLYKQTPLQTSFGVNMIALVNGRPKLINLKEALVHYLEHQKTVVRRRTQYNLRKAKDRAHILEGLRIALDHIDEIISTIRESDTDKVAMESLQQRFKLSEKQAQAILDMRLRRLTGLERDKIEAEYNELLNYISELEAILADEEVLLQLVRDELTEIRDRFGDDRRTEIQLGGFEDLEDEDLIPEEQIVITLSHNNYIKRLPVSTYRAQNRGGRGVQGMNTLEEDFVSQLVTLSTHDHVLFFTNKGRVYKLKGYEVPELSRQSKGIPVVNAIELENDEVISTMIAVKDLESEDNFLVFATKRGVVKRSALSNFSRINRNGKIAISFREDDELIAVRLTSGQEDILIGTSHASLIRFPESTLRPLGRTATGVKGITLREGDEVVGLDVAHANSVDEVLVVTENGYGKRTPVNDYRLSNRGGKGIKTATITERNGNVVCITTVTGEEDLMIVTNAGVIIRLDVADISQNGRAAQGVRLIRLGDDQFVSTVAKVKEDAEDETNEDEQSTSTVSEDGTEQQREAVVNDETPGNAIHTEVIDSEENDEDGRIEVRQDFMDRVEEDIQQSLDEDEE
S. aureus DNA gyrase, sequence (P0A0K8 whole entry, the tested form may be a part): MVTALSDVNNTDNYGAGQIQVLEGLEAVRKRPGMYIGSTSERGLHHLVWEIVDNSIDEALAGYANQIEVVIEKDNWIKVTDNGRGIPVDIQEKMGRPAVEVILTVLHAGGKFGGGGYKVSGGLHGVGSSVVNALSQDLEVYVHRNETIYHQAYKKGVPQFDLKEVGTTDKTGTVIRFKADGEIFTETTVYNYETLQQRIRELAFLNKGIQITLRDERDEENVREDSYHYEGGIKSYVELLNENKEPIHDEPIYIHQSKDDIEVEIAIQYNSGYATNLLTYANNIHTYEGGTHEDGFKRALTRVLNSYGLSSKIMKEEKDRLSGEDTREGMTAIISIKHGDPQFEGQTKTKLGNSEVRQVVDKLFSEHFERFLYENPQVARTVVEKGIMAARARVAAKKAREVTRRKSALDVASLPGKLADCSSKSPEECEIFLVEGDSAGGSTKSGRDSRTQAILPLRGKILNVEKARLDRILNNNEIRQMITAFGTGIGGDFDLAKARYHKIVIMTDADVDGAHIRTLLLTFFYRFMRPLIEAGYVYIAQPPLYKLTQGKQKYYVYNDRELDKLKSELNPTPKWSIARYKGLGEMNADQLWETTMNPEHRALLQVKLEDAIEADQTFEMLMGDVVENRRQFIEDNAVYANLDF

[8] = test system: Salmonella typhimurium (NCIM-2501); assay: Agar disk diffusion, inhibition zone; format: cell-based; conditions: 100 µg/8 mm disc, triplicate, mean ± SD
[9] = test system: Aspergillus niger (NCIM 2191); assay: MIC, broth microdilution; format: cell-based; conditions: NCIM2191, read-out: Minimum inhibitory concentration (MIC), AN
How it was run: as §2

[10] = test system: Pseudomonas aeruginosa (MCCB 0035); assay: MIC, broth microdilution; format: cell-based; conditions: read-out: Minimum inhibitory concentration (MIC), PA
How it was run: (§4)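 Broth microdilution per CLSI in Mueller-Hinton broth, using two-fold serial dilutions of test compound and reference drugs from 512 to 0.25. Bacterial broth cultures were grown 2-6 h to 0.5 McFarland turbidity, then diluted with sterile solution to the final inoculum. MIC is reported in µg/mL.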

[11] = test system: Candida albicans (NCIM 2087); assay: MIC, broth microdilution; format: cell-based; conditions: NCIM2087, read-out: Minimum inhibitory concentration (MIC), CA
How it was run: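 CLSI broth microdilution in Sabouraud liquid medium, with test compound two-fold serially diluted from 512 to 0.25. Fungal broth culture grown 24 h at 35 °C to 0.5 McFarland turbidity, then adjusted with sterile solution to a final […] inoculum. MIC expressed in µg/mL.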

[12] = test system: Lactobacillus casei (NCIM-2651); assay: Agar disk diffusion, inhibition zone; format: cell-based; conditions: 100 µg/8 mm disc, triplicate, mean ± SD
[13] = test system: Bacillus cereus (NCIM-2458); assay: MIC, broth microdilution; format: cell-based; conditions: NCIM2458, read-out: Minimum inhibitory concentration (MIC), BC
How it was run: as §4

[14] = test system: Candida albicans (NCIM 2087); assay: Agar disk diffusion, inhibition zone; format: cell-based; conditions: 100 µg/8 mm disc, triplicate, mean ± SD
[15] = test system: Bacillus cereus (NCIM-2458); assay: Agar disk diffusion, inhibition zone; format: cell-based; conditions: 100 µg/8 mm disc, triplicate, mean ± SD
[16] = test system: Aspergillus fumigatus (NCIM 2081); assay: Agar disk diffusion, inhibition zone; format: cell-based; conditions: 100 µg/8 mm disc, triplicate, mean ± SD
[17] = test system: Cryptococcus neoformans (ATCC 9011); assay: Agar disk diffusion, inhibition zone; format: cell-based; conditions: 100 µg/8 mm disc, triplicate, mean ± SD
[18] = test system: Streptococcus pneumonia (ATCC 49619); assay: Agar disk diffusion, inhibition zone; format: cell-based; conditions: 100 µg/8 mm disc, triplicate, mean ± SD
[19] = test system: Escherichia coli (ATCC 8739); assay: MIC, broth microdilution; format: cell-based; conditions: ATCC8739, read-out: Minimum inhibitory concentration (MIC), EC
How it was run: as §4

[20] = test system: Cryptococcus neoformans (ATCC 9011); assay: MIC, broth microdilution; format: cell-based; conditions: ATCC9011, read-out: Minimum inhibitory concentration (MIC), CN
How it was run: as §2

[21] = test system: Escherichia coli (ATCC 8739); assay: Agar disk diffusion, inhibition zone; format: cell-based; conditions: 100 µg/8 mm disc, triplicate, mean ± SD
How it was run: as §3

Cc1ccc(S(=O)(=O)N2C(=O)CSC2c2ccc(F)cc2)cc1 (stereo not shown) [5j, 2-(4-Fluorophenyl)-3-[(4-methylphenyl)sulfonyl]-1,3-thiazolidin-4-one]
MIC [1]: 16 µg/mL (≈ 45.5 µM)
MIC [2]: 4 µg/mL (≈ 11.4 µM)
Diameter of growth inhibition zone, KA [3]: 14 ± 0.94 mm
MIC [4]: 4 µg/mL (≈ 11.4 µM)
Diameter of growth inhibition zone, PA [5]: 25 ± 1.5 mm
Diameter of growth inhibition zone, AN [6]: 19 ± 0.6 mm
Diameter of growth inhibition zone, SA [7]: 23 ± 1.1 mm
IC50 (S. aureus DNA gyrase): 4.26 µM
Diameter of growth inhibition zone, ST [8]: 18 ± 0.3 mm
MIC [9]: 8 µg/mL (≈ 22.8 µM)
MIC [10]: 2 µg/mL (≈ 5.69 µM)
MIC [11]: 4 µg/mL (≈ 11.4 µM)
Diameter of growth inhibition zone, LC [12]: 19 ± 0.5 mm
MIC [13]: 8 µg/mL (≈ 22.8 µM)
Diameter of growth inhibition zone, CA [14]: 21 ± 0.9 mm
Diameter of growth inhibition zone, BC [15]: 18 ± 0.5 mm
Diameter of growth inhibition zone, AF [16]: 19 ± 1.2 mm
Diameter of growth inhibition zone, CN [17]: 13 ± 1.5 mm
Diameter of growth inhibition zone, SP [18]: 10 ± 0.6 mm
MIC [19]: 2 µg/mL (≈ 5.69 µM)
MIC [20]: 4 µg/mL (≈ 11.4 µM)
Diameter of growth inhibition zone, EC [21]: 25.9 ± 0.32 mm
